Measurements from ChEMBL document CHEMBL2413053, “3'-Oxo-, amino-, thio- and sulfone-acetic acid modified thymidines: effect of increased acidity on ribonuclease A inhibition” (Bioorg Med Chem, 2013).
Activity calls are given as the source filed them. The calls are words filed in the database; no cut-off is given here.

Experiments:
Ribonuclease pancreatic = target: T1, Ribonuclease pancreatic (Bos taurus, UniProt P61823); assay: Reversible competitive inhibition of bovine pancreatic RNase A using 2',3'-cCMP as substrate by Lineweaver-Burk plot analysis
T1 sequence (P61823 whole entry): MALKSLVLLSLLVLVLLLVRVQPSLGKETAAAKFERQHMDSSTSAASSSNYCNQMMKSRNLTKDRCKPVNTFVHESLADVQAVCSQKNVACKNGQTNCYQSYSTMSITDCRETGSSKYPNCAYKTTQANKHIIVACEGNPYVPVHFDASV
Method in brief: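 Spectrophotometric RNase A assay in 0.1 M Mes–NaOH, pH 6.0, with 0.1 M NaCl, using 2',3'-cCMP as substrate at varied concentrations. Two fixed inhibitor concentrations were run plus a no-inhibitor set. Ki was derived from initial velocities by Lineweaver–Burk analysis.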

[1] = target: T2, Ribonuclease pancreatic (Bos taurus) (UniProt P61823); assay: Inhibition of bovine pancreatic RNase A assessed as degradation of tRNA at 0.06 to 0.24 mM incubated for 3 hrs prior to tRNA addition measured after 30 mins by agarose gel electrophoresis
T2 sequence (whole entry): T1 sequence (P61823 whole entry)
Method in brief: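 RNase A (1.26 μM stock) preincubated 3 h with compound at 0.06, 0.12, 0.18 and 0.24 mM in 100 μL. Aliquot then mixed with tRNA (5.0 mg/mL, freshly dissolved in RNase-free water) for 30 min. Run on 1.1% agarose gel in 0.04 M TAE, pH 8.0. Residual tRNA visualized by ethidium bromide staining under UV.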

[2] = target: T2, Ribonuclease pancreatic (Bos taurus); assay: Inhibition of bovine pancreatic RNase A assessed as degradation of tRNA at 0.35 mM incubated for 2 hrs prior to tRNA addition measured after 30 mins by precipitation assay
Method in brief: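 RNase A (1.31 μM) preincubated with compound (0.35 mM) 2 h at 37 °C; aliquot then mixed with tRNA (5 mg/mL) in Tris–HCl pH 7.5 with 5 mM EDTA and 0.5 mg/mL HSA, 30 min at 25 °C. Quenched with ice-cold 1.14 M perchloric acid/6 mM uranyl acetate, 30 min on ice, centrifuged; diluted supernatant A260 compared with control.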

[3] = target: T2, Ribonuclease pancreatic (Bos taurus); assay: Inhibition of bovine pancreatic RNase A assessed as degradation of tRNA at 0.07 to 0.20 mM incubated for 3 hrs prior to tRNA addition measured after 30 mins by agarose gel electrophoresis
Method in brief: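 RNase A (1.51 μM stock) preincubated 3 h with compound at 0.07, 0.14 and 0.20 mM in 100 μL. Aliquot then mixed 1:1 with tRNA (5.0 mg/mL, freshly dissolved in RNase-free water) and held 30 min. Sample buffer with glycerol and bromophenol blue was added. Run on 1.1% agarose gel in 0.04 M TAE, pH 8.0. Residual tRNA seen by ethidium bromide staining under UV.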

[4] = target: T2, Ribonuclease pancreatic (Bos taurus); settings: 0.05 to 0.20 mM
[5] = target: T2, Ribonuclease pancreatic (Bos taurus); settings: 0.05 to 0.24 mM

Row | SMILES | Ki (Ribonuclease pancreatic) | inhibition [1] | inhibition [2] | inhibition [3] | inhibition [4] | inhibition [5]
1 | Cc1cn([C@H]2C[C@H](SCC(=O)O)[C@@H](CSCC(=O)O)O2)c(=O)[nH]c1=O | 93 µM | Active | 18% | – | – | –
2 | Cc1cn([C@H]2C[C@@H](SCC(=O)O)[C@@H](CSCC(=O)O)O2)c(=O)[nH]c1=O | 108 µM | – | 16% | – | – | –
3 | COC(=O)CS(=O)(=O)C[C@H]1O[C@@H](n2cc(C)c(=O)[nH]c2=O)C[C@H]1S(=O)(=O)CC(=O)OC | 242 µM | – | 12% | Active | – | –
4 | Cc1cn([C@H]2C[C@H](S(=O)(=O)CC(=O)O)[C@@H](CS(=O)(=O)CC(=O)O)O2)c(=O)[nH]c1=O | 25 µM | – | 35% | – | Active | –
5 | COC(=O)CS(=O)(=O)C[C@H]1O[C@@H](n2cc(C)c(=O)[nH]c2=O)C[C@@H]1O | 202 µM | – | 14% | Active | – | –
6 | COC(=O)CSC[C@H]1O[C@@H](n2cc(C)c(=O)[nH]c2=O)C[C@H]1SCC(=O)OC | – | – | 5% | Active | – | –
7 | Cc1cn([C@H]2C[C@H](O)[C@@H](CS(=O)(=O)CC(=O)O)O2)c(=O)[nH]c1=O | 95 µM | Active | 22% | – | – | –
8 | COC(=O)CS(=O)(=O)C[C@H]1O[C@@H](n2cc(C)c(=O)[nH]c2=O)C[C@@H]1S(=O)(=O)CC(=O)OC | 267 µM | – | 15% | Active | – | –
9 | Cc1cn([C@H]2C[C@@H](S(=O)(=O)CC(=O)O)[C@@H](CS(=O)(=O)CC(=O)O)O2)c(=O)[nH]c1=O | 39 µM | – | 33% | – | – | Active
10 | Cc1cn([C@H]2C[C@H](S(=O)(=O)CC(=O)O)[C@@H](CO)O2)c(=O)[nH]c1=O | 88 µM | Active | 25% | – | – | –

Continued, values first:

Row | Ki (Ribonuclease pancreatic) | inhibition [1] | inhibition [2] | inhibition [3] | inhibition [4] | inhibition [5] | SMILES
11 | 757 µM | – | 3% | Active | – | – | COC(=O)CS[C@H]1C[C@H](n2cc(C)c(=O)[nH]c2=O)O[C@@H]1CO
12 | 186 µM | – | 19% | Active | – | – | Cc1cn([C@H]2C[C@H](NCC(=O)O)[C@@H](CO)O2)c(=O)[nH]c1=O
13 | 504 µM | – | 7% | Active | – | – | CCOC(=O)CN[C@H]1C[C@H](n2cc(C)c(=O)[nH]c2=O)O[C@@H]1CO
14 | 169 µM | – | 17% | Active | – | – | Cc1cn([C@H]2C[C@H](SCC(=O)O)[C@@H](CO)O2)c(=O)[nH]c1=O
15 | 267 µM | – | 13% | Active | – | – | Cc1cn([C@H]2C[C@H](OCC(=O)O)[C@@H](CO)O2)c(=O)[nH]c1=O
16 | 140 µM | – | 18% | Active | – | – | COC(=O)CS(=O)(=O)[C@H]1C[C@H](n2cc(C)c(=O)[nH]c2=O)O[C@@H]1CO
